Calls of active or inactive are those of the source. The calls are words filed in the database; no cut-off is given here.
Experiments:
[1] = target: T1, Ubiquitin carboxyl-terminal hydrolase 7 (Homo sapiens, UniProt Q93009); assay: Inhibition of recombinant USP7 catalytic domain (unknown origin) using UbA10 as substrate incubated with substrate for 75 mins followed by compound addition and measured after 1 hr by TR-FRET assay relative to control; design: concentration or dose not given beside the values
Summary of the method: (§1)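 TR-FRET deubiquitinase assay. The recombinant USP7 catalytic domain was mixed with compound (from 2.5 mM DMSO stocks) in 50 mM HEPES pH 7.5 with 0.01% Triton X-100 for 10 min at 25 °C. The substrate was GST- and biotin-tagged Ub-A10, incubated for 75 min at 37 °C. Streptavidin-d2/anti-GST-Eu detection reagents were then added for 1 h at 25 °C and the signal read at […]/em 665 nm. IC50 came from regression.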
Target sequence in this assay (Q93009 whole entry, looked up, the tested form may be a part): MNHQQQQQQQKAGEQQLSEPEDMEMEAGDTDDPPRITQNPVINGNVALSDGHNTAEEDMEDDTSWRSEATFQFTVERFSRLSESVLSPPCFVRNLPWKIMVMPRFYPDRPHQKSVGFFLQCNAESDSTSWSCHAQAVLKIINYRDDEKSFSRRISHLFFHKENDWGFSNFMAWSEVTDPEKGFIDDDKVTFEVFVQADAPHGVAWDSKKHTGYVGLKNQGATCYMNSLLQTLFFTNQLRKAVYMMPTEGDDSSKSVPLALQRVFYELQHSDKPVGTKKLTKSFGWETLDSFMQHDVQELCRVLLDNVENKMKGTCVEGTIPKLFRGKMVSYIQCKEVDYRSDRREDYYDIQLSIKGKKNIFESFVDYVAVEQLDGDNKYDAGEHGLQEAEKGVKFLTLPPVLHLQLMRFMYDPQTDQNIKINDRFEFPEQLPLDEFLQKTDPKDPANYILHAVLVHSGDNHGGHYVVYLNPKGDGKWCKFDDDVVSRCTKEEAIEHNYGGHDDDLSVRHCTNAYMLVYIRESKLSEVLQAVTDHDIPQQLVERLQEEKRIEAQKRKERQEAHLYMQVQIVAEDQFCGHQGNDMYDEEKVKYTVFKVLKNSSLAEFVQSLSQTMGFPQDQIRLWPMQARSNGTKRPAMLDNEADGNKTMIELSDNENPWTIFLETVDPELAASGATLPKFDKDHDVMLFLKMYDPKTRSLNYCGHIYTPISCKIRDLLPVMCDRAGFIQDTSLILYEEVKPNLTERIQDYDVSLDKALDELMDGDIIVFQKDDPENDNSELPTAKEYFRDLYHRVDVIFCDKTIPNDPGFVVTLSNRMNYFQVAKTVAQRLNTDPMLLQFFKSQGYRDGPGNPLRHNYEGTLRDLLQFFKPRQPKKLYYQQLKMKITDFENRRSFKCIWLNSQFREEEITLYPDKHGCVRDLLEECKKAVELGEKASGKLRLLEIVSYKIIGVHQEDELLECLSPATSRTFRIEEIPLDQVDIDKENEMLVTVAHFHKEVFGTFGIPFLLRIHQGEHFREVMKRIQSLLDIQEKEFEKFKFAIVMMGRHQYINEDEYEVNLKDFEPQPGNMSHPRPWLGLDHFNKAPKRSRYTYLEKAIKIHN

[2] = target: T1, Ubiquitin carboxyl-terminal hydrolase 7; assay: Inhibition of recombinant USP7 catalytic domain (unknown origin) using UbA10 as substrate incubated with substrate for 75 mins followed by compound addition and measured after 1 hr by TR-FRET assay; summary of the method: as §1
Target sequence in this assay (Q93009 whole entry, the tested form may be a part): as the sequence (Q93009 whole entry, looked up, the tested form may be a part) above

MGC-803 [3] = assay: Cytotoxicity against human MGC-803 cells incubated for 4 hrs by MTT assay; type: functional, cell-based; conditions: for IC50: MGC-803, 4 h
Summary of the method: (§2)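 MTT assay. Compounds were dissolved in DMSO and tested at […] in triplicate. Cells were incubated with MTT at 37 °C for 4 h, the medium was replaced with DMSO, and absorbance was read at 490 nm. IC50 values came from regression.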

BGC-823 [4] = assay: Cytotoxicity against human BGC-823 cells at 50 uM incubated for 4 hrs by MTT assay relative to control; type: functional
BGC-823 [5] = assay: Cytotoxicity against human BGC-823 cells incubated for 4 hrs by MTT assay; type: functional, cell-based; summary of the method: as §2
MGC-803 [6] = assay: Cytotoxicity against human MGC-803 cells at 50 uM incubated for 4 hrs by MTT assay relative to control; type: functional
[7] = target: T1, Ubiquitin carboxyl-terminal hydrolase 7; assay: Inhibition of USP7 in human BGC-823 cells assessed as upregulation of p21 protein expression by Western blot analysis; type: cell-based
Target sequence in this assay (Q93009 whole entry, looked up, the tested form may be a part): as above

[8] = target: T1, Ubiquitin carboxyl-terminal hydrolase 7; assay: Binding affinity to recombinant USP7 (208 to 560 residues) (unknown origin) assessed as dissociation constant by biolayer interferometry
Target sequence in this assay (Q93009 whole entry, the tested form may be a part): as the sequence (Q93009 whole entry, looked up, the tested form may be a part) above

[9] = target: T1, Ubiquitin carboxyl-terminal hydrolase 7; assay: Inhibition of USP7 in human MGC-803 cells assessed as increase in p53 expression level at 2.5 to 10 uM by Western blot analysis; type: cell-based; conditions: dose 2.5-10 µM
Target sequence in this assay (Q93009 whole entry, looked up, the tested form may be a part): as above

MGC-803 [10] = assay: Inhibition of colony formation in human MGC-803 cells after 7 days by crystal violet staining based assay; type: functional, cell-based; conditions: time 7.0 day
Summary of the method: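 Clonogenic assay: MGC-803 cells in log phase were seeded at 200 cells per well, allowed to attach for 12 h at 37 °C in 5% CO2, then exposed to the indicated concentrations or to DMSO for 7 days. Colonies were fixed with 4% paraformaldehyde and stained with 0.1% crystal violet for 15 min.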

MGC-803 [11] = assay: Induction of cell cycle arrest in human MGC-803 cells assessed as accumulation of cells at G0/G1 phase incubated for 72 hrs by propidium iodide staining based flow cytometry; type: functional
Summary of the method: (§3)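 Cell cycle: MGC-803 cells were treated with various compound concentrations for 72 h, harvested, washed in PBS at 4 °C, and stained with a commercial PI cell-cycle kit following its instructions. DNA content was analysed by flow cytometry.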

[12] = target: T1, Ubiquitin carboxyl-terminal hydrolase 7; assay: Inhibition of N-terminal His-FLAG-tagged human USP7 (2 to 1102 residues) expressed in baculovirus infected Sf9 cells using Ub-AMC as substrate preincubated with enzyme for 40 mins followed by substrate addition for 30 mins by fluorescence plate reader analysis
Summary of the method: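 USP7 activity with a commercial Ub-AMC inhibitor screening kit. Compound working solutions were made in 1X buffer containing 6.5 mM DTT. USP7 was added and preincubated for 40 min at 25 °C. Ub-AMC, diluted 800-fold, was added for 30 min at 25 °C. Fluorescence was read at ex 360/em 460 nm, and IC50 came from regression.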
Target sequence in this assay (Q93009 whole entry, the tested form may be a part): as the sequence (Q93009 whole entry, looked up, the tested form may be a part) above

[13] = target: T1, Ubiquitin carboxyl-terminal hydrolase 7; assay: Inhibition of USP7 in human MGC-803 cells assessed as increase in p21 expression level at 2.5 to 10 uM by Western blot analysis; type: cell-based; conditions: dose 2.5-10 µM
Target sequence in this assay (Q93009 whole entry, looked up, the tested form may be a part): as above

[14] = target: T1, Ubiquitin carboxyl-terminal hydrolase 7; assay: Inhibition of USP7 in human MGC-803 cells assessed as decrease in MDM2 protein level by Western blot analysis; type: cell-based; conditions: time 0.5-7 hrs, TDE = time-dependent effect
Target sequence in this assay (Q93009 whole entry, looked up, the tested form may be a part): as above

MGC-803 [15] = assay: Induction of cell cycle arrest in human MGC-803 cells assessed as accumulation of cells at S phase incubated for 72 hrs by propidium iodide staining based flow cytometry; type: functional; summary of the method: as §3

With `O=C(c1ccccc1)N1CCC(O)(Cn2cnc3cc(Cl)ccc3c2=O)CC1` the inhibition [1] was 18.6%.

`O=C(c1ccccn1)N1CCC(O)(Cn2cnc3cc(Cl)ccc3c2=O)CC1` was tested, and the IC50 [2] was over 50 µM and the inhibition [1] was under 50%.

`O=C(c1cccc(Cl)c1Cl)N1CCC(O)(Cn2cnc3cc(Cl)ccc3c2=O)CC1` was tested, and the Activity (MGC-803 [3]) was “Active”.

`O=C(Cc1cccc2ccccc12)N1CCC(O)(Cn2cnc3cc(Cl)ccc3c2=O)CC1` gave an IC50 [2] of over 50 µM.

In the case of `O=C(CCc1ccccc1)N1CCC(O)(Cn2cnc3cc(Cl)ccc3c2=O)CC1`, the inhibition at 50 µM (BGC-823 [4]) is reported as 8.45%, the Activity (MGC-803 [3]) is reported as “inactive” and the Activity (BGC-823 [5]) is reported as “inactive”. The IC50 [2] was 23.1 µM and the inhibition at 50 µM (MGC-803 [6]) was 31.4%.

`O=C(CCc1ccccc1)N1CCC(O)(Cn2cnc3cc(NCCN4CCCCC4)ccc3c2=O)CC1` was tested, and the IC50 [2] was 37 µM.

For `O=C(Cc1ccc(C(F)(F)F)cc1)N1CCC(O)(Cn2cnc3cc(Cl)ccc3c2=O)CC1`, the IC50 [2] was over 50 µM.

For `CC(CC(=O)N1CCC(O)(Cn2cnc3cc(NCCN4CCCC4)ccc3c2=O)CC1)c1ccccc1` (stereo not given), the inhibition [7] was “Dose-Dependent Effect”.

`O=C(CCc1ccccc1)N1CCC(O)(Cn2cnc3cc(NCc4ccccc4Cl)ccc3c2=O)CC1` gave an inhibition at 50 µM (BGC-823 [4]) of 58.2%, an IC50 (MGC-803 [3]) of 29.7 µM and an IC50 (BGC-823 [5]; BGC-823, 4 h) of 43.1 µM. It also gave an inhibition [1] of 49.1% and an inhibition at 50 µM (MGC-803 [6]) of 86.7%.

`Nc1cc(Br)ccc1C(=O)N1CCC(O)(Cn2cnc3cc(Cl)ccc3c2=O)CC1` was tested, and the inhibition at 50 µM (BGC-823 [4]) was 52%, the IC50 (MGC-803 [3]) was 30 µM and the Activity (BGC-823 [5]) was “Active”. The IC50 [2] was 46.3 µM.

`O=C(CCc1ccccc1)N1CCC(O)(Cn2cnc3cc(NCCN4CCCC4)ccc3c2=O)CC1` was tested, and the Kd [8] was 77 µM, the inhibition [9] was “Active” and the inhibition (MGC-803 [10]) was “Active”. For the same compound, the inhibition at 50 µM (BGC-823 [4]) was 28.4%, the Activity (MGC-803 [11]) was “Active” and the IC50 [2] was 4.86 µM. The IC50 [12] was 5.05 µM, the inhibition [13] was “Active” and the inhibition at 50 µM (MGC-803 [6]) was 31%. For the same compound, the inhibition [14] was “Tde” and the Activity (MGC-803 [15]) was “Active”.

`O=C(c1ccc[nH]1)N1CCC(O)(Cn2cnc3cc(Cl)ccc3c2=O)CC1` showed an IC50 [2] of over 50 µM and an inhibition [1] of under 50%.

Work on `CC(CC(=O)N1CCC(O)(Cn2cnc3cc(Cl)ccc3c2=O)CC1)c1ccccc1` (stereo not given) yielded an IC50 [2] of 6.79 µM.

Work on `O=C(c1ccccc1[N+](=O)[O-])N1CCC(O)(Cn2cnc3cc(Cl)ccc3c2=O)CC1` yielded an inhibition [1] of 4.29%.

With `O=C(CCc1ccccc1)N1CCC(O)(Cn2cnc3cc(NCc4ccco4)ccc3c2=O)CC1` the IC50 [2] was 9.8 µM.

Work on `O=C(COc1ccccc1)N1CCC(O)(Cn2cnc3cc(Cl)ccc3c2=O)CC1` yielded an inhibition [1] of 22.7%.

`O=C(CCc1ccccc1)N1CCC(O)(Cn2cnc3cc(Br)ccc3c2=O)CC1` showed an IC50 [2] of 27.4 µM.

For `O=C(c1cccc(Br)c1)N1CCC(O)(Cn2cnc3cc(Cl)ccc3c2=O)CC1`, the inhibition [1] was 42.2%.

For `O=C(CCc1ccccc1)N1CCC(O)(Cn2cnc3cc(NCCO)ccc3c2=O)CC1`, the IC50 [2] was 16.4 µM.

Work on `O=C(c1ccc([N+](=O)[O-])cc1)N1CCC(O)(Cn2cnc3cc(Cl)ccc3c2=O)CC1` yielded an inhibition [1] of 58.3%.

For `CC(CC(=O)N1CCC(O)(Cn2cnc3cc(NCCN(C)C)ccc3c2=O)CC1)c1ccccc1` (stereo not given), the inhibition [7] was “Dose-Dependent Effect”, the IC50 [2] was 1.54 µM and the IC50 [12] was 0.595 µM.

`CN(C)CCNc1ccc2c(=O)n(CC3(O)CCN(C(=O)CCc4ccccc4)CC3)cnc2c1` was tested, and the inhibition [7] was “Dose-Dependent Effect” and the IC50 [2] was 5.98 µM.

`COc1ccccc1CNc1ccc2c(=O)n(CC3(O)CCN(C(=O)CCc4ccccc4)CC3)cnc2c1` gave an inhibition [1] of 45.9%.

For `O=C(CCc1ccccc1)N1CCC(O)(Cn2cnc3cc(NCc4ccc(Cl)cc4)ccc3c2=O)CC1`, the inhibition [1] was 49.9%.

For `O=C(c1ccc(O)cc1)N1CCC(O)(Cn2cnc3cc(Cl)ccc3c2=O)CC1`, the Activity (MGC-803 [3]) was “Active” and the Activity (BGC-823 [5]) was “Active”.

In the case of `O=C(CCc1ccccc1)N1CCC(O)(Cn2cnc3cc(NCCc4ccccc4)ccc3c2=O)CC1`, the inhibition at 50 µM (BGC-823 [4]) is reported as 54%, the IC50 (MGC-803 [3]) is reported as 32.1 µM and the Activity (BGC-823 [5]) is reported as “Active”. It also gave an IC50 [2] of 15.3 µM.

`O=C(c1cccnc1)N1CCC(O)(Cn2cnc3cc(Cl)ccc3c2=O)CC1` was tested, and the IC50 [2] was over 50 µM and the inhibition [1] was under 50%.

For `O=C(COc1cccc2ccccc12)N1CCC(O)(Cn2cnc3cc(Cl)ccc3c2=O)CC1`, the Activity (MGC-803 [3]) was “Active”, the Activity (BGC-823 [5]) was “Active” and the inhibition [1] was 9.83%.

For `Nc1cc(Cl)ccc1C(=O)N1CCC(O)(Cn2cnc3cc(Cl)ccc3c2=O)CC1`, the Activity (MGC-803 [3]) was “Active” and the inhibition [1] was 46.5%.

In the case of `Cc1ccc(S(=O)(=O)N2CCC(O)(Cn3cnc4cc(Cl)ccc4c3=O)CC2)cc1`, the inhibition [1] is reported as 0.8%.

`O=C(/C=C/c1ccccc1)N1CCC(O)(Cn2cnc3cc(Cl)ccc3c2=O)CC1` showed an inhibition [1] of 32.6%.

Source: ChEMBL document CHEMBL4811235, “Design, synthesis, biological evaluation and structure-activity relationship study of quinazolin-4(3H)-one derivatives as novel USP7 inhibitors” (Eur J Med Chem, 2021)
